{"data": "Results gathered from unrelated publications", "RPS6KA6": "Ribosomal protein S6 kinase alpha-6 (RPS6KA6, Homo sapiens, UniProt Q9UK32)", "RPS6KA6 N-terminal kinase domain": "Ribosomal protein S6 kinase alpha-6, N-terminal kinase domain (RPS6KA6, Homo sapiens, UniProt Q9UK32)", "RPS6KA6 C-terminal kinase domain": "Ribosomal protein S6 kinase alpha-6, C-terminal kinase domain (RPS6KA6, Homo sapiens, UniProt Q9UK32)", "note": "Lines come from different studies, so protocols differ."}
{"Structure (SMILES)": "O=c1[nH]c2ccccc2n1C1CCN(Cc2ccc(-c3[nH]c4cc5ncnc5cc4nc3-c3ccccc3)cc2)CC1", "target": "RPS6KA6", "assay": "cell-free assay", "setting": "0.5 µM", "endpoint": "remaining signal", "result": "109%"}
{"Structure (SMILES)": "Cn1cncc1[C@](O)(COc1ccc(C#N)cc1-c1ccc(OC(F)(F)F)cc1)c1ccc(C#N)cc1", "target": "RPS6KA6 N-terminal kinase domain", "assay": "cell-free assay, competition with immobilised ligand", "setting": "1 µM", "endpoint": "remaining binding", "result": "91%"}
{"Structure (SMILES)": "Cn1cc(-c2cc(F)cc(N3CCn4c(cc5c4CCCC5)C3=O)c2CO)cc(Nc2ccc(N3CCN(C4COC4)CC3)cn2)c1=O", "target": "RPS6KA6", "assay": "enzyme activity, inhibitor", "setting": "0.1 µM", "endpoint": "inhibition", "result": "2%"}
{"Structure (SMILES)": "CC(C)(C)c1cc(C=C(C#N)C#N)cc(Br)c1O", "target": "RPS6KA6", "assay": "enzyme activity, inhibitor", "setting": "0.5 µM", "endpoint": "remaining activity", "result": "101%"}
{"Structure (SMILES)": "Nc1ncc(-c2nc(N3CCOCC3)nc(N3CCOCC3)n2)c(C(F)F)n1", "target": "RPS6KA6 C-terminal kinase domain", "assay": "binding, competition with immobilised ligand", "setting": "10 µM", "endpoint": "remaining binding", "result": "94%"}
{"Structure (SMILES)": "Cn1cc(-c2cccc(N3CCc4c(sc5c4CC(C)(C)C5)C3=O)c2CO)cc(Nc2ccncn2)c1=O", "target": "RPS6KA6", "assay": "enzyme activity, inhibitor", "setting": "1 µM", "endpoint": "inhibition", "result": "9%"}
{"Structure (SMILES)": "COc1cc(Nc2ncc(F)c(Nc3ccc4c(n3)NC(=O)C(C)(C)O4)n2)cc(OC)c1OC", "target": "RPS6KA6 N-terminal kinase domain", "assay": "binding, competition with immobilised ligand", "setting": "10 µM", "endpoint": "inhibition", "result": "70%"}
{"Structure (SMILES)": "N#CC1(c2ccccn2)CCN(Cc2cc(C(=O)O)c(=O)n3ccccc23)CC1", "target": "RPS6KA6 C-terminal kinase domain", "assay": "cell-free assay, competition with immobilised ligand", "setting": "1 µM", "endpoint": "remaining binding", "result": "97%"}
{"Structure (SMILES)": "Cc1nn(C)cc1-c1nc2c(N3CCN(Cc4ccc(Cl)cc4)CC3)c(Cl)cnc2[nH]1", "target": "RPS6KA6 N-terminal kinase domain", "assay": "binding, competition with immobilised ligand", "setting": "1 µM", "endpoint": "remaining binding", "result": "66%"}
